Assay results as given in ChEMBL document CHEMBL4138140, “Discovery of Mechanism-Based Inactivators for Human Pancreatic Carboxypeptidase A from a Focused Synthetic Library” (ACS Med Chem Lett, 2017).

Columns and labels:
Carboxypeptidase A1 [1] = target: T1, Carboxypeptidase A1 (Homo sapiens, UniProt P15085); assay: (§1) Irreversible inhibition of recombinant human carboxypeptidase A1 expressed in Pichia pastoris using N-(4-methoxyphenylazoformyl)-Phe-OH as substrate measured for 600 secs by double reciprocal plot analysis; conditions: read-out: Ki(app)
T1 sequence (P15085 whole entry): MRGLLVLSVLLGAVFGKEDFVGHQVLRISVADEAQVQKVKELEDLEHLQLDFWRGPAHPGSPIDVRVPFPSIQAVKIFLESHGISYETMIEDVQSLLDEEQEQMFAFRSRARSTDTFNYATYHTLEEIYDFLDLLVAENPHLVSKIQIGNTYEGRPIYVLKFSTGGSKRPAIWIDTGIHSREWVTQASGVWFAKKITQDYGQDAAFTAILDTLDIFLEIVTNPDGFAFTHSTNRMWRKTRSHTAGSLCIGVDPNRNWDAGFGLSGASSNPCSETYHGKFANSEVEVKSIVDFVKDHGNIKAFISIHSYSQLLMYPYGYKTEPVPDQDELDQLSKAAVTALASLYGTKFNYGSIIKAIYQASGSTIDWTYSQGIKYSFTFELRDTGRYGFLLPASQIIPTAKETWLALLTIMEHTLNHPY

[2] = target: T2, Carboxypeptidase A1 (Homo sapiens) (UniProt P15085); assay: as §1
T2 sequence (whole entry): T1 sequence (P15085 whole entry)

Carboxypeptidase A1 [3] = target: T3, Carboxypeptidase A1 (Bos taurus, UniProt P00730); assay: Inhibition of bovine carboxypeptidase A using N-(4-methoxyphenylazoformyl)-Phe-OH as substrate preincubated for 2 mins followed by susbtrate addition measured for 15 mins at 30 secs interval
T3 sequence (P00730 whole entry): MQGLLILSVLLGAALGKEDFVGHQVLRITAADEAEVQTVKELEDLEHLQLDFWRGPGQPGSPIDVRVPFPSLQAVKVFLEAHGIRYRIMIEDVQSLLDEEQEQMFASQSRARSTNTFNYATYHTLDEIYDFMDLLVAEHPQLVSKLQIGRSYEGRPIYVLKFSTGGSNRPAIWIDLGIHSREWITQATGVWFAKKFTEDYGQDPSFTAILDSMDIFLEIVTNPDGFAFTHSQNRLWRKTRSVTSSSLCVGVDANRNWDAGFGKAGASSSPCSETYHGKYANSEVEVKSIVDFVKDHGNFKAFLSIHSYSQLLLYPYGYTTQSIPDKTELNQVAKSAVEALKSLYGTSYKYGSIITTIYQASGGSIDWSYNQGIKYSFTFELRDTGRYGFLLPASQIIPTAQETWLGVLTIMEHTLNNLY
Summary of the method: (§2)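 Compound was pre-incubated with enzyme before the activity assay, either briefly (2 min) or long (3 h), to test for time-dependent inhibition.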

Carboxypeptidase A1 [4] = target: T3, Carboxypeptidase A1; assay: Inhibition of bovine carboxypeptidase A using N-(4-methoxyphenylazoformyl)-Phe-OH as substrate preincubated for 3 hrs followed by susbtrate addition measured for 15 mins at 30 secs interval; summary of the method: as §2

Work on `O=C(O)[C@@H](Cc1ccc(I)cc1)[C@H]1CS1` (racemic) yielded a Ki (Carboxypeptidase A1 [1]) of 289 µM, a Kinact [2] of 0.69 min⁻¹ and an IC50 (Carboxypeptidase A1 [3]) of 46.3 µM. The IC50 (Carboxypeptidase A1 [4]) was 0.96 µM.
For `CCC[C@H](C(=O)O)[C@@H]1CS1` (racemic), the Ki (Carboxypeptidase A1 [1]) was 294 µM, the Kinact [2] was 0.82 min⁻¹ and the IC50 (Carboxypeptidase A1 [3]) was 31.9 µM. It also gave an IC50 (Carboxypeptidase A1 [4]) of 0.6 µM.
`CC(C)C[C@H](C(=O)O)[C@@H]1CO1` (racemic) showed an IC50 (Carboxypeptidase A1 [4]) of 33.1 µM.
In the case of `CC(C)C[C@H](C(=O)O)[C@@H]1CS1` (racemic), the Ki (Carboxypeptidase A1 [1]) is reported as 56 µM, the Kinact [2] is reported as 0.52 min⁻¹ and the IC50 (Carboxypeptidase A1 [3]) is reported as 14 µM. The IC50 (Carboxypeptidase A1 [4]) was 0.26 µM.
With `CC(C)C[C@H](C(=O)O)[C@H]1CS1` (racemic) the IC50 (Carboxypeptidase A1 [4]) was 31.9 µM.
`CC(C)C[C@H](C(=O)O)[C@H]1CO1` (racemic) showed an IC50 (Carboxypeptidase A1 [4]) of 0.57 µM.
Work on `CCC[C@H](C(=O)O)[C@@H]1CO1` (racemic) yielded an IC50 (Carboxypeptidase A1 [3]) of 115 µM and an IC50 (Carboxypeptidase A1 [4]) of 1.13 µM.
`O=C(O)[C@@H](CC1CC1)[C@H]1CS1` (racemic) showed an IC50 (Carboxypeptidase A1 [3]) of 174 µM and an IC50 (Carboxypeptidase A1 [4]) of 1.8 µM.
For `O=C(O)[C@@H](CCc1ccccc1)[C@@H]1CS1` (racemic), the IC50 (Carboxypeptidase A1 [4]) was 16.4 µM.
Molecule `O=C(O)[C@@H](Cc1ccc(F)cc1)[C@H]1CS1` (racemic) has a Ki (Carboxypeptidase A1 [1]) of 60.4 µM, a Kinact [2] of 0.47 min⁻¹ and an IC50 (Carboxypeptidase A1 [3]) of 18.7 µM. It also gave an IC50 (Carboxypeptidase A1 [4]) of 0.47 µM.
`O=C(O)[C@@H](Cc1ccc(I)cc1)[C@@H]1CO1` (racemic) was tested, and the Ki (Carboxypeptidase A1 [1]) was 413 µM, the Kinact [2] was 0.6 min⁻¹ and the IC50 (Carboxypeptidase A1 [3]) was 48.3 µM. It also gave an IC50 (Carboxypeptidase A1 [4]) of 1.04 µM.
Work on `O=C(O)[C@@H](CC1CCC1)[C@@H]1CO1` (racemic) yielded an IC50 (Carboxypeptidase A1 [3]) of 57.9 µM and an IC50 (Carboxypeptidase A1 [4]) of 1.13 µM.
With `O=C(O)[C@@H](CC1CCC1)[C@H]1CS1` (racemic) the IC50 (Carboxypeptidase A1 [3]) was 60 µM and the IC50 (Carboxypeptidase A1 [4]) was 0.97 µM.
`O=C(O)[C@@H](CCc1ccccc1)[C@@H]1CO1` (racemic) showed an IC50 (Carboxypeptidase A1 [4]) of 8.25 µM.
In the case of `O=C(O)[C@@H](CC1CC1)[C@@H]1CO1` (racemic), the IC50 (Carboxypeptidase A1 [3]) is reported as 276 µM and the IC50 (Carboxypeptidase A1 [4]) is reported as 11.2 µM.
In the case of `O=C(O)[C@@H](Cc1ccc(F)cc1)[C@@H]1CO1` (racemic), the Ki (Carboxypeptidase A1 [1]) is reported as 238 µM, the Kinact [2] is reported as 0.71 min⁻¹ and the IC50 (Carboxypeptidase A1 [3]) is reported as 21.9 µM. The IC50 (Carboxypeptidase A1 [4]) was 0.51 µM.
